Measured values reported in ChEMBL document CHEMBL4706572, “Benzyl and benzoyl benzoic acid inhibitors of bacterial RNA polymerase-sigma factor interaction” (Eur J Med Chem, 2020).
Converted amounts (≈) assume the structure as drawn. The source made the active and inactive calls. The rule behind the calls is not given here.

How the values were obtained:
Staphylococcus aureus [1] = assay: Antibacterial activity against Staphylococcus aureus ATCC 25923 after 20 hrs by CLSI based-broth microdilution method; type: functional
In short: (§1)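 Broth microdilution in cation-adjusted Mueller-Hinton broth. Two-fold serial dilutions from 256 μg/mL down to 0.5 μg/mL. Inoculum approx. 5 × 10^5 CFU/mL. Incubated 20 h at 37 °C. MIC taken as the lowest concentration with no observable growth.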

Streptococcus pneumoniae = assay: Antibacterial activity against Streptococcus pneumoniae ATCC 49619 after 20 hrs by CLSI based-broth microdilution method; type: functional
In short: (§2)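 Streptococci tested in Brain Heart Infusion broth. Two-fold dilutions from 256 to 0.5 μg/mL, inoculum approx. 5 × 10^5 CFU/mL. Incubated 20 h at 37 °C. MIC is the lowest concentration without visible growth.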

Staphylococcus aureus [2] = assay: Antibacterial activity against Staphylococcus aureus ATCC 29213 after 20 hrs by CLSI based-broth microdilution method; type: functional; in short: as §1
Enterococcus faecalis = assay: Antibacterial activity against Enterococcus faecalis ATCC 19433 after 20 hrs by CLSI based-broth microdilution method; type: functional
In short: (§3)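 Broth microdilution MIC. Two-fold serial dilutions from 256 μg/mL down to 0.5 μg/mL. Inoculum approx. 5 × 10^5 CFU/mL. Read after 20 h at 37 °C. MIC is the lowest concentration with no observable growth.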

Clostridioides difficile [3] = assay: Antibacterial activity against Clostridium difficile ribotype 002 assessed as reduction in bacterial toxin A production at sub-inhibitory concentration incubated for 48 hrs under anaerobic condition by ELISA; type: functional, organism-based
In short: (§4)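 Incubated anaerobically at 37 °C for 48 h. Supernatants cleared at 10,000 × g for 2 min. TcdA and TcdB quantified by commercial ELISA, normalized to drug-free control. Duplicate, with technical and biological repeats.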

Staphylococcus aureus [4] = assay: Inhibition of RNAP/sigma factor interaction in Staphylococcus aureus ATCC 29213 assessed as reduction in total RNA level by fluorimetric method
In short: (§5)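 S. aureus ATCC 29213 master culture started at OD600 0.1 at 37 °C with shaking at 175 rpm. At OD600 0.2 it was split and given compound or control at ¼ and ⅛ MIC, plus a drug-free culture. Cells harvested when the control reached OD600 0.6, with volumes normalized to OD600 0.6 equivalent. DNA and RNA measured by Qubit fluorometry, protein by BCA; triplicate.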

[5] = Antibacterial activity against Staphylococcus saprophyticus ATCC 15305 after 20 hrs by CLSI based-broth microdilution method; type: functional, Staphylococcus saprophyticus subsp. saprophyticus; in short: as §1
Clostridioides difficile [6] = assay: Antibacterial activity against Clostridium difficile ribotype 027 assessed as reduction in bacterial toxin A production at sub-inhibitory concentration incubated for 48 hrs under anaerobic condition by ELISA; type: functional, organism-based; in short: as §4
Bacillus subtilis [7] = assay: Antibacterial activity against Bacillus subtilis BS1048 after 20 hrs by CLSI based broth microdilution method; type: functional; in short: as §3
Staphylococcus aureus [8] = assay: Inhibition of RNAP/sigma factor interaction in Staphylococcus aureus ATCC 29213 assessed as reduction in total protein level at 1/4 to 1/8 times MIC by fluorimetric method
Bacillus subtilis [9] = assay: Inhibition of GFP-fused RNAP subunit beta' interaction with sigma factor A in Bacillus subtilis BS1048 assessed as nucleoid delocalization at half MIC incubated for 15 mins by confocal microscopy
In short: (§6)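 B. subtilis BS1048 (RpoC-GFP) grown from a single colony in LB at 37 °C to OD600 ~0.6. […] Cells mounted on 1.2% agarose under a coverslip and imaged by confocal microscopy with a 63×/1.3 oil objective for RNAP-GFP localization relative to the nucleoid.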

[10] = system: Staphylococcus epidermidis; assay: Antibacterial activity against Staphylococcus epidermidis ATCC 12228 after 20 hrs by CLSI based-broth microdilution method; type: functional; in short: as §1
Clostridioides difficile [11] = assay: Antibacterial activity against Clostridium difficile ATCC 9689 assessed as reduction in bacterial toxin B production at sub-inhibitory concentration incubated for 48 hrs under anaerobic condition by ELISA; type: functional, organism-based; settings: ATCC 9689 = DSM 1296; in short: as §4
Streptococcus pyogenes = assay: Antibacterial activity against Streptococcus pyogenes ATCC 19615 after 20 hrs by CLSI based-broth microdilution method; type: functional; in short: as §2
Streptococcus agalactiae = assay: Antibacterial activity against Streptococcus agalactiae ATCC 12386 after 20 hrs by CLSI based-broth microdilution method; type: functional; in short: as §2
Clostridioides difficile [12] = assay: Antibacterial activity against Clostridium difficile ribotype 027 assessed as reduction in bacterial toxin B production at sub-inhibitory concentration incubated for 48 hrs under anaerobic condition by ELISA; type: functional, organism-based; in short: as §4
Bacillus subtilis [13] = assay: Inhibition of GFP-fused RNAP subunit beta' interaction with sigma factor A in Bacillus subtilis BS1048 assessed as alteration in transcriptional complex localization by measuring diffusion of fluorescent signal into cytosol at 1 to 2 times MIC incubated for 15 mins by confocal microscopy; type: subcellular; in short: as §6
Clostridioides difficile [14] = assay: Antibacterial activity against Clostridium difficile ribotype 002 assessed as reduction in bacterial toxin B production at sub-inhibitory concentration incubated for 48 hrs under anaerobic condition by ELISA; type: functional, organism-based; in short: as §4
Staphylococcus aureus [15] = assay: Inhibition of RNAP/sigma factor interaction in Staphylococcus aureus ATCC 29213 assessed as total DNA level at 1/4 to 1/8 times MIC by fluorimetric method; in short: as §5
Clostridioides difficile [16] = assay: Antibacterial activity against Clostridium difficile ATCC 9689 assessed as reduction in bacterial toxin A production at sub-inhibitory concentration incubated for 48 hrs under anaerobic condition by ELISA; type: functional, organism-based; settings: ATCC 9689 = DSM 1296; in short: as §4
Staphylococcus aureus [17] = assay: Inhibition of RNA polymerase in Staphylococcus aureus ATCC 29213 assessed as reduction in total RNA level at 1/4 to 1/8 times MIC by fluorimetric method; in short: as §5
Staphylococcus aureus [18] = assay: Inhibition of RNA polymerase in Staphylococcus aureus ATCC 29213 assessed as reduction in total protein level at 1/4 to 1/8 times MIC by fluorimetric method
Staphylococcus aureus [19] = assay: Inhibition of RNA polymerase in Staphylococcus aureus ATCC 29213 assessed as total DNA level at 1/4 to 1/8 times MIC by fluorimetric method; in short: as §5

Question: For `COc1ccccc1C(=O)c1ccc(Sc2ccc(Cl)c(Cl)c2)c([N+](=O)[O-])c1`, which MIC (Staphylococcus aureus [1]) is on record?
Answer: > 256 mg/L

Question: And the MIC (Streptococcus pneumoniae)?
Answer: > 256 mg/L

Question: And the MIC (Staphylococcus aureus [2])?
Answer: > 256 mg/L

Question: Which MIC (Streptococcus pneumoniae) does the source give for `O=C(O)c1ccc(C(F)(F)F)cc1Cc1ccc(Sc2ccc(Cl)c(Cl)c2)c([N+](=O)[O-])c1` here?
Answer: 1 mg/L (≈ 1.99 µM)

Question: Which MIC (Enterococcus faecalis) does the source give for `O=C(O)c1ccc(C(F)(F)F)cc1C(=O)c1ccc(Sc2ccc(Cl)c(Cl)c2)c([N+](=O)[O-])c1` here?
Answer: 8 mg/L (≈ 15.5 µM)

Question: What about the Activity (Clostridioides difficile [3]) of the same molecule?
Answer: Dose-dependent effect

Question: What about the inhibition (Staphylococcus aureus [4]) of the same molecule?
Answer: Dose-dependent effect

Question: And the MIC (Staphylococcus aureus [1])?
Answer: 4 mg/L (≈ 7.75 µM)

Question: And the MIC [5]?
Answer: 1 mg/L (≈ 1.94 µM)

Question: And the Activity (Clostridioides difficile [6])?
Answer: Dose-dependent effect

Question: What about the MIC (Bacillus subtilis [7]) of the same molecule?
Answer: 2 mg/L (≈ 3.87 µM)

Question: What about the inhibition (Staphylococcus aureus [8]) of the same molecule?
Answer: Active

Question: What about the inhibition (Bacillus subtilis [9]) of the same molecule?
Answer: Active

Question: What about the MIC [10] of the same molecule?
Answer: 0.5 mg/L (≈ 0.968 µM)

Question: What about the Activity (Clostridioides difficile [11]) of the same molecule?
Answer: Dose-dependent effect

Question: What about the MIC (Streptococcus pyogenes) of the same molecule?
Answer: 4 mg/L (≈ 7.75 µM)

Question: And the MIC (Streptococcus agalactiae)?
Answer: 4 mg/L (≈ 7.75 µM)

Question: And the Activity (Clostridioides difficile [12])?
Answer: Dose-dependent effect

Question: And the MIC (Streptococcus pneumoniae)?
Answer: 2 mg/L (≈ 3.87 µM)

Question: And the inhibition (Bacillus subtilis [13])?
Answer: Active

Question: What about the Activity (Clostridioides difficile [14]) of the same molecule?
Answer: Dose-dependent effect

Question: What about the inhibition (Staphylococcus aureus [15]) of the same molecule?
Answer: inactive

Question: What about the MIC (Staphylococcus aureus [2]) of the same molecule?
Answer: 4 mg/L (≈ 7.75 µM)

Question: What about the Activity (Clostridioides difficile [16]) of the same molecule?
Answer: Dose-dependent effect

Question: What does the source list for `CCc1c(Cl)c(O)c(Cl)c(O)c1C(=O)O[C@H]1[C@H](O)[C@H](OC)[C@H](OC/C2=C\C=C\C[C@H](O)/C(C)=C/[C@H](CC)[C@@H](O[C@@H]3OC(C)(C)[C@@H](OC(=O)C(C)C)[C@H](O)[C@@H]3O)/C(C)=C/C(C)=C/C[C@@H]([C@@H](C)O)OC2=O)O[C@@H]1C`?
Answer: Activity (Clostridioides difficile [3]): Dose-dependent effect; Activity (Clostridioides difficile [6]): Dose-dependent effect; Activity (Clostridioides difficile [11]): Dose-dependent effect; Activity (Clostridioides difficile [12]): Dose-dependent effect; Activity (Clostridioides difficile [14]): Dose-dependent effect; Activity (Clostridioides difficile [16]): Dose-dependent effect

Question: What does the source list for `O=C(O)c1cc(C(F)(F)F)ccc1C(=O)c1ccc(Sc2ccc(Cl)c(Cl)c2)c([N+](=O)[O-])c1`?
Answer: MIC (Staphylococcus aureus [1]): 16 mg/L (≈ 31 µM); MIC (Streptococcus pneumoniae): 4 mg/L (≈ 7.75 µM); MIC (Staphylococcus aureus [2]): 8 mg/L (≈ 15.5 µM)

Question: For `O=C(O)c1ccc(F)cc1C(=O)c1ccc(Sc2ccc(Cl)c(Cl)c2)c([N+](=O)[O-])c1`, which MIC (Staphylococcus aureus [1]) is on record?
Answer: 16 mg/L (≈ 34.3 µM)

Question: What about the MIC (Streptococcus pneumoniae) of the same molecule?
Answer: 8 mg/L (≈ 17.2 µM)

Question: And the MIC (Staphylococcus aureus [2])?
Answer: 8 mg/L (≈ 17.2 µM)

Question: Which results are given for `O=C(O)c1ccc(Cl)cc1Cc1ccc(Sc2ccc(Cl)c(Cl)c2)c([N+](=O)[O-])c1`?
Answer: MIC (Staphylococcus aureus [1]): 8 mg/L (≈ 17.1 µM); MIC (Streptococcus pneumoniae): 2 mg/L (≈ 4.27 µM); MIC (Staphylococcus aureus [2]): 8 mg/L (≈ 17.1 µM)

Question: What does the source list for `O=C(O)c1cc(Cl)ccc1Cc1ccc(Sc2ccc(Cl)c(Cl)c2)c([N+](=O)[O-])c1`?
Answer: MIC (Staphylococcus aureus [1]): 8 mg/L (≈ 17.1 µM); MIC (Streptococcus pneumoniae): 4 mg/L (≈ 8.53 µM); MIC (Staphylococcus aureus [2]): 8 mg/L (≈ 17.1 µM)

Question: For `CO[C@H]1/C=C/O[C@@]2(C)Oc3c(C)c(O)c4c(O)c(c(/C=N/N5CCN(C)CC5)c(O)c4c3C2=O)NC(=O)/C(C)=C\C=C\[C@H](C)[C@H](O)[C@@H](C)[C@@H](O)[C@@H](C)[C@H](OC(C)=O)[C@@H]1C`, which inhibition (Staphylococcus aureus [17]) is on record?
Answer: Active

Question: And the inhibition (Staphylococcus aureus [18])?
Answer: inactive

Question: What about the inhibition (Staphylococcus aureus [19]) of the same molecule?
Answer: inactive

Question: Which MIC (Staphylococcus aureus [1]) does the source give for `O=C(O)c1ccccc1C(=O)c1ccc(Sc2ccc(Cl)c(Cl)c2)c([N+](=O)[O-])c1` here?
Answer: 16 mg/L (≈ 35.7 µM)

Question: And the MIC (Streptococcus pneumoniae)?
Answer: 8 mg/L (≈ 17.8 µM)

Question: What about the MIC (Staphylococcus aureus [2]) of the same molecule?
Answer: 16 mg/L (≈ 35.7 µM)

Question: Which MIC (Staphylococcus aureus [1]) does the source give for `COc1ccc(C(=O)O)c(Cc2ccc(Sc3ccc(Cl)c(Cl)c3)c([N+](=O)[O-])c2)c1` here?
Answer: 16 mg/L (≈ 34.5 µM)

Question: What about the MIC (Streptococcus pneumoniae) of the same molecule?
Answer: 8 mg/L (≈ 17.2 µM)

Question: And the MIC (Staphylococcus aureus [2])?
Answer: 8 mg/L (≈ 17.2 µM)
